According to ChEMBL document CHEMBL4270489, “Synthesis and in vitro and in vivo antitumour activity study of 11-hydroxyl esterified bergenin/cinnamic acid hybrids” (Eur J Med Chem, 2017):
Active and inactive are the calls of the source. The calls are words filed in the database; no cut-off is given here.

Assays:
PC-3 = assay: Antiproliferative activity against human PC3 cells incubated for 48 to 72 hrs by MTT assay; type: functional, cell-based
How it was run: (§1)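 MTT assay. Cells were grown in DMEM with 10% heat-inactivated FBS at 37°C under 5% CO₂. They were seeded at 5000/well in 5% FBS DMEM for 24 h, then given compound in DMSO at 0.1, 1, 10 and 100 µmol/L for 72 h (the table footnote says 48 h). MTT was added for 4 h, formazan was dissolved in DMSO and read at 570 nm. IC₅₀ was from ≥3 independent runs; >100 μM was given if 50% inhibition was not reached.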

MCF7 = assay: Antiproliferative activity against human MCF7 cells incubated for 48 to 72 hrs by MTT assay; type: functional, cell-based; how it was run: as §1
HepG2 [1] = assay: Antiproliferative activity against human HepG2 cells incubated for 48 to 72 hrs by MTT assay; type: functional, cell-based; how it was run: as §1
SGC-7901 = assay: Antiproliferative activity against human SGC7901 cells incubated for 48 to 72 hrs by MTT assay; type: functional, cell-based; how it was run: as §1
A549 = assay: Antiproliferative activity against human A549 cells incubated for 48 to 72 hrs by MTT assay; type: functional, cell-based; how it was run: as §1
HepG2 [2] = assay: Induction of apoptosis in human HepG2 cells assessed as increase in Bax protein expression by Western blot analysis; type: functional, cell-based
How it was run: (§2)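 Western blot. HepG2 cells were seeded at 5×10⁵/well with compound in 10% FBS at 37°C: 1, 2, 4 or 8 μM for 24 h, or 4 μmol/L over a time course. The vehicle was 0.5% DMSO. Cleared lysates were quantified by BCA and run on 10% SDS-PAGE, then transferred to PVDF. Membranes were blocked in 5% milk/TBST with primary antibodies at 1:2000 at 4°C, HRP secondary at 1:2000 for 2 h, and ECL detection. GAPDH served as loading control.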

HepG2 [3] = assay: Induction of apoptosis in human HepG2 cells assessed as reduction in pro-caspase-3 protein expression at 1 to 8 umol/L incubated for 12 to 48 hrs by Western blot analysis; type: functional, cell-based; how it was run: as §2
HepG2 [4] = assay: Induction of apoptosis in human HepG2 cells assessed as increase in p53 protein expression at 1 to 8 umol/L incubated for 12 to 48 hrs by Western blot analysis
Heps (mouse) [5] = assay: Antitumour activity against murine HepS cells xenografted in Swiss mouse assessed as inhibition of tumor growth at 30 mg/kg, ip dosed every day for 14 days; settings: 336 h, read-out: TGI
HepG2 [6] = assay: Induction of apoptosis in human HepG2 cells incubated for 24 hrs by Annexin V-FITC/propidium iodide staining based flow cytometry (reference value: 1.96%); type: functional, cell-based
Mus musculus [7] = assay: Toxicity in Swiss mouse xenografted with […] assessed as increase in body weight at 15 mg/kg, ip dosed every day for 14 days; type: organism-based; settings: in vivo, 336 h
How it was run: (§3)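 Female Swiss mice (20-22 g) bearing subcutaneous […] (3×10⁶ cells, right flank) were dosed intraperitoneally daily with saline, 15 or 30 mg/kg, or 5-FU 20 mg/kg (n = 6) and killed on day 14. Body weight was recorded daily. Thymus and spleen indexes were calculated as organ weight divided by final body weight. Mean ± S.E.M.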

HepG2 [8] = assay: Induction of apoptosis in human HepG2 cells assessed as reduction in pro-caspase-9 protein expression at 1 to 8 umol/L incubated for 12 to 48 hrs by Western blot analysis; type: functional, cell-based; how it was run: as §2
HepG2 [9] = assay: Induction of apoptosis in human HepG2 cells at 2 umol/L incubated for 24 hrs by Annexin V-FITC/propidium iodide staining based flow cytometry (reference value: 1.96%); type: functional
HepG2 [10] = assay: Induction of apoptosis in human HepG2 cells at 1 umol/L incubated for 24 hrs by Annexin V-FITC/propidium iodide staining based flow cytometry (reference value: 1.96%); type: functional
Heps (mouse) [11] = assay: Antitumour activity against murine HepS cells xenografted in Swiss mouse assessed as reduction in tumor weight at 15 to 30 mg/kg, ip dosed every day for 14 days
HepG2 [12] = assay: Induction of apoptosis in human HepG2 cells assessed as reduction in Bcl2 protein expression at 1 to 8 umol/L incubated for 12 to 48 hrs by Western blot analysis; type: functional, cell-based; how it was run: as §2
HepG2 [13] = assay: Induction of apoptosis in human HepG2 cells assessed as reduction in Bcl-XL protein expression at 1 to 8 umol/L incubated for 12 to 48 hrs by Western blot analysis; type: functional, cell-based; how it was run: as §2
Mus musculus [14] = assay: Toxicity in Swiss mouse xenografted with […] assessed as effect on spleen index at 15 to 30 mg/kg, ip dosed every day for 14 days; type: organism-based; settings: in vivo, 336 h; how it was run: as §3
HepG2 [15] = assay: Induction of cell cycle arrest in human HepG2 cells assessed as accumulation at G0/G1 phase at 2 umol/L incubated for 24 hrs by propidium iodide staining based flow cytometry (reference value: 64.31%); type: functional
HepG2 [16] = assay: Induction of apoptosis in human HepG2 cells assessed as reduction in Bcl2 protein expression by Western blot analysis; type: functional, cell-based; how it was run: as §2
Heps (mouse) [17] = assay: Antitumour activity against murine HepS cells xenografted in Swiss mouse assessed as reduction in tumor size at 15 to 30 mg/kg, ip dosed every day for 14 days
HepG2 [18] = assay: Induction of cell cycle arrest in human HepG2 cells assessed as accumulation at G0/G1 phase at 2 umol/L incubated for 12 hrs by propidium iodide staining based flow cytometry (reference value: 64.31%); type: functional
Heps (mouse) [19] = assay: Antitumour activity against murine HepS cells xenografted in Swiss mouse assessed as inhibition of tumor growth at 15 mg/kg, ip dosed every day for 14 days; settings: 336 h, read-out: TGI
HepG2 [20] = assay: Induction of apoptosis in human HepG2 cells at 4 umol/L incubated for 24 hrs by Annexin V-FITC/propidium iodide staining based flow cytometry (reference value: 1.96%); type: functional
HepG2 [21] = assay: Induction of apoptosis in human HepG2 cells assessed as reduction in Akt protein expression at 1 to 8 umol/L incubated for 12 to 48 hrs by Western blot analysis; type: functional, cell-based; how it was run: as §2
HepG2 [22] = assay: Induction of apoptosis in human HepG2 cells assessed as reduction in Bcl-XL protein expression by Western blot analysis; type: functional, cell-based; how it was run: as §2
Mus musculus [23] = assay: Toxicity in Swiss mouse xenografted with […] assessed as effect on thymus index at 15 to 30 mg/kg, ip dosed every day for 14 days; type: organism-based; settings: in vivo, 336 h; how it was run: as §3
HepG2 [24] = assay: Induction of cell cycle arrest in human HepG2 cells assessed as accumulation at G2/M phase at 2 umol/L incubated for 24 hrs by propidium iodide staining based flow cytometry (reference value: 10.41%); type: functional
HepG2 [25] = assay: Induction of cell cycle arrest in human HepG2 cells assessed as accumulation at S phase at 2 umol/L incubated for 12 hrs by propidium iodide staining based flow cytometry (reference value: 25.28%); type: functional
HepG2 [26] = assay: Induction of cell cycle arrest in human HepG2 cells assessed as accumulation at S phase at 2 umol/L incubated for 24 hrs by propidium iodide staining based flow cytometry (reference value: 25.28%); type: functional
HepG2 [27] = assay: Induction of cell cycle arrest in human HepG2 cells assessed as accumulation at G2/M phase at 2 umol/L incubated for 12 hrs by propidium iodide staining based flow cytometry (reference value: 10.41%); type: functional
Mus musculus [28] = assay: Toxicity in Swiss mouse xenografted with human HepG2 cells assessed as reduction in body weight at 20 mg/kg, ip dosed every day for 14 days; type: organism-based; settings: in vivo, 336 h
How it was run: (§4)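 Female Swiss mice (20-22 g) received 3×10⁶ HepG2 cells subcutaneously in the right flank. After 7-21 days they were randomised into groups of 6, including a saline control, and given daily intraperitoneal injections for 14 days. Body weight was recorded daily. Mice were killed on day 14, and tumour wet weight gave the % inhibition. Data are mean ± S.E.M.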

HepG2 [29] = assay: Antitumour activity against human HepG2 cells xenografted in Swiss mouse assessed as inhibition of tumor growth at 20 mg/kg, ip dosed every day for 14 days; type: functional; settings: 336 h, read-out: TGI; how it was run: as §4

## COc1c(O)cc2c(c1O)[C@@H]1O[C@H](COC(=O)/C=C/c3ccc([N+](=O)[O-])cc3)[C@@H](O)[C@H](O)[C@H]1OC2=O
PC-3
  IC50: > 100 µM
MCF7
  IC50: > 100 µM
HepG2 [1]
  IC50: > 100 µM
SGC-7901
  IC50: > 100 µM
A549
  IC50: > 100 µM

## COc1c(O)cc2c(c1O)[C@@H]1O[C@H](COC(=O)/C=C/c3ccc(Cl)c(Cl)c3)[C@@H](O)[C@H](O)[C@H]1OC2=O
PC-3
  IC50: > 100 µM
MCF7
  IC50: > 100 µM
HepG2 [1]
  IC50: > 100 µM
SGC-7901
  IC50: > 100 µM
A549
  IC50: 63.2 µM

## COc1c(O)cc2c(c1O)[C@@H]1O[C@H](COC(=O)/C=C/c3ccc(F)cc3)[C@@H](O)[C@H](O)[C@H]1OC2=O
PC-3
  IC50: 22.9 µM
MCF7
  IC50: 35.8 µM
HepG2 [1]
  IC50: 17.2 µM
SGC-7901
  IC50: > 100 µM
A549
  IC50: > 100 µM

## COc1ccc(/C=C/C(=O)OC[C@H]2O[C@H]3c4c(cc(O)c(OC)c4O)C(=O)O[C@@H]3[C@@H](O)[C@@H]2O)cc1
PC-3
  IC50: > 100 µM
MCF7
  IC50: 18.7 µM
HepG2 [1]
  IC50: 29.7 µM
SGC-7901
  IC50: 15.9 µM
A549
  IC50: 26.4 µM

## COc1c(O)cc2c(c1O)[C@@H]1O[C@H](COC(=O)/C=C/c3ccc(C#N)cc3)[C@@H](O)[C@H](O)[C@H]1OC2=O
HepG2 [2]
  Activity: Dose-dependent effect
HepG2 [3]
  Activity: Active
PC-3
  IC50: 27 µM
HepG2 [4]
  Activity: Active
MCF7
  IC50: 7.34 µM
Heps (mouse) [5]
  inhibition in vivo at 30 mg/kg: 61%
HepG2 [6]
  Activity: Dose-dependent effect
HepG2 [1]
  IC50: 5.23 µM
Mus musculus [7]
  Activity: Non-Toxic
HepG2 [8]
  Activity: Active
HepG2 [9]
  Activity: 10.68%
HepG2 [10]
  Activity: 5.58%
SGC-7901
  IC50: 8.32 µM
Heps (mouse) [11]
  Activity: Dose-dependent effect
HepG2 [12]
  Activity: Active
HepG2 [13]
  Activity: Active
Mus musculus [14]
  Activity: Non-Toxic
HepG2 [15]
  Activity: 51.15%
HepG2 [16]
  Activity: Dose-dependent effect
Heps (mouse) [17]
  Activity: Dose-dependent effect
HepG2 [18]
  Activity: 57.64%
Heps (mouse) [19]
  inhibition in vivo at 15 mg/kg: 45.4%
HepG2 [20]
  Activity: 20.68%
HepG2 [21]
  Activity: Active
A549
  IC50: 10.7 µM
HepG2 [22]
  Activity: Dose-dependent effect
Mus musculus [23]
  Activity: Non-Toxic
HepG2 [24]
  Activity: 28.93%
HepG2 [25]
  Activity: 28.43%
HepG2 [26]
  Activity: 19.92%
HepG2 [27]
  Activity: 13.93%

## COc1c(O)cc2c(c1O)[C@@H]1O[C@H](CO)[C@@H](O)[C@H](O)[C@H]1OC2=O [BERGENIN]
PC-3
  IC50: > 100 µM
MCF7
  IC50: > 100 µM
HepG2 [1]
  IC50: 34.6 µM
SGC-7901
  IC50: 23.6 µM
A549
  IC50: 77.3 µM

## COc1c(O)cc2c(c1O)[C@@H]1O[C@H](COC(=O)/C=C/c3cc([N+](=O)[O-])cc([N+](=O)[O-])c3)[C@@H](O)[C@H](O)[C@H]1OC2=O
PC-3
  IC50: > 100 µM
MCF7
  IC50: > 100 µM
HepG2 [1]
  IC50: > 100 µM
SGC-7901
  IC50: > 100 µM
A549
  IC50: > 100 µM

## O=c1[nH]cc(F)c(=O)[nH]1 [FLUOROURACIL]
PC-3
  IC50: 38.6 µM
MCF7
  IC50: 7.67 µM
Mus musculus [28]
  Activity: Toxic
HepG2 [1]
  IC50: 17.4 µM
HepG2 [29]
  inhibition in vivo at 20 mg/kg: 52.2%
SGC-7901
  IC50: 13.2 µM
A549
  IC50: 10.7 µM
